Source: PubChem (The Scripps Research Institute Molecular Screening Center)
CTSL1 counter: blocks F. hepatica cathepsin L1 in PFM18AAP counter-screen | hit rate 0.49% among 300,000 | recombinant F. hepatica cathepsin L1, Z-Leu-Arg-MCA fluorescence | AID 1906 | inhibition, % at 5.96 µM;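 active = inhibition above the mean of all tested compounds plus 3 SD, set per screening campaign, cut at about 17% in these data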;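 also: 0% = plate median of test compound wells and 100% = 1 µM Z-Phe-Ala-diazomethylketone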
GSTO1 inh: blocks human GSTO1 in RBBP9 counter-screen; P78417; recombinant GSTO1, activity-based probe fluorescence polarization; inhibition, % at 5.96 µM; hit rate 1.1% among 300,000; AID 1974;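 active = inhibition above the campaign mean inhibition plus 3 SD, cut at about 35% in these data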;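 also: 0% = GSTO1-1 with DMSO and 100% = wells lacking GSTO1-1 enzyme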
Target sequence (P78417 whole entry, looked up): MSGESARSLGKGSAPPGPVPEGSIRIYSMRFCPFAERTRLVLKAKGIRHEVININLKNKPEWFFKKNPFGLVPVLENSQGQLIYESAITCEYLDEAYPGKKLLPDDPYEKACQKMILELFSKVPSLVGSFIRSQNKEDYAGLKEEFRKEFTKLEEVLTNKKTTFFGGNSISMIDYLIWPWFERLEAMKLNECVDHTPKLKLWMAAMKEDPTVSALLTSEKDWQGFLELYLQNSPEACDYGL
TDP2 absorb: TDP2 (human) inhibition, absorbance primary screen; O95551; recombinant TDP2, T5PNP hydrolysis, p-nitrophenol absorbance 415 nm; inhibition, % at 12.8 µM; hit rate 0.34% among 370,000; AID 720702;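 active = inhibition above the mean of all tested compounds plus 3 SD, set per campaign, cut at about 25% in these data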;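 also: 0% = DMSO with enzyme and 100% = buffer with substrate but no TDP2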
Target sequence (O95551 whole entry, looked up): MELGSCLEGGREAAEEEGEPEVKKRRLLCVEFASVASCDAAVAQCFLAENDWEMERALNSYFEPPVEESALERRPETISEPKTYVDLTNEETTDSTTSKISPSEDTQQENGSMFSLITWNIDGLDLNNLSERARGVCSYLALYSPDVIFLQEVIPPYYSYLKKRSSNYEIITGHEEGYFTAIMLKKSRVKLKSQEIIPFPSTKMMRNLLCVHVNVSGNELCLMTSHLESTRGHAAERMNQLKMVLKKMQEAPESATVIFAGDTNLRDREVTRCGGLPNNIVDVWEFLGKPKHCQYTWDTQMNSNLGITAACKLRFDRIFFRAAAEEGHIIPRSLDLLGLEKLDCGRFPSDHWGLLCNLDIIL
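System: recombinant human TDP2 / Amount: 120 nM TDP2 per well / Also added: 5 mM T5PNP chromogenic substrate / Doses: 12.8 µM single point, 1% DMSO / Incubation: 2 h at 37 °C / Detection: p-Nitrophenol epi absorbance / Evaluation: % inhibition relative to enzyme-containing and enzyme-free wells / Repeats: singlicate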
PAD4 inh: blocks human protein arginine deiminase 4. recombinant PAD4, RCA probe fluorescence polarization. inhibition, % at 6.36 µM. hit rate 0.41% among 330,000;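 active = percent inhibition above a cutoff equal to the mean of all tested compounds plus 3 SD, cut at about 15% in these data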;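 also: 0% = PAD4 with RCA probe and DMSO and 100% = probe without PAD4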
An asterisk follows results filed as active; x = not tested or not shown. This is a sample that favours compounds with a hit; in the whole collection about 1.4% have one here.

SMILES	CTSL1 counter	GSTO1 inh	TDP2 absorb	PAD4 inh
CCSc1nnc(NC(=O)CSc2nc(CC)nc3c2c(=O)n(C)c(=O)n3C)s1	1	36*	8	0
COC(=O)C1CN(Cc2cn(Cc3ccc(OC)cc3)nn2)CCS(=O)(=O)N1Cc1ccccc1 (stereo unspecified)	x	x	-3	x
COc1ccccc1-c1cnc(C(O)c2c(C)cc(C)cc2C)[nH]1 (stereo unspecified)	x	x	-5	x
COc1ccc(CN2C(=O)Cc3c2nc(N)c2c(N)nc(N4CCCCC4)c(C#N)c32)cc1	-6	48*	x	-30
COc1ccc(N2CCN(C(=O)CSc3ncn[nH]3)CC2)cc1	-1	12	8	-5
Clc1ccc(N/N=C/c2cccnc2)cc1	17*	0	-8	-4
CCN(CC)C(=O)CC[C@H]1CC[C@]2(CCCN(Cc3ccccc3)C2)O1	x	x	-4	x
O=C1CSC(c2cccc(F)c2)N1c1c(F)cccc1F (stereo unspecified)	1	3	-32	-6
COC(=O)[C@]12C[C@H](CC(=O)NCc3cccs3)C(=O)N(CCc3ccc(OC)c(OC)c3)C1=C[C@H](COCc1ccccc1)O[C@@H]2C	x	x	-7	x
Cc1ccc2c(c1)-c1c(cnn1CC(=O)N(CCC#N)c1ccccc1)CO2	47*	0	-4	3
Cc1ccc(C)c(Sc2ccc(NC(=O)CCN3C(=O)NC4(CCCC4)C3=O)cc2)c1	x	x	-9	-5
CCOC(=O)N1[C@@H]2C=C(C)[C@@H]2[C@@H]2[C@@H](C)C(=O)N21	18*	2	3	-5
CC(C)c1nnc(NC(=O)c2nc(S(=O)(=O)Cc3ccc(F)cc3)ncc2Cl)s1	5	1	1	-4
CCOC(=O)c1c(-c2ccco2)csc1NC(=O)COC(=O)c1cnc(C)cn1	31*	14	14	-11
Oc1cc(O)cc(C=Cc2ccc(O)c(O)c2)c1	x	x	-11	x
C#CCOCCOCCOCCNc1nc(N2CCN(C(=O)[C@H](Cc3cc4ccccc4[nH]3)n3cc([C@@H](N)C(C)CC)nn3)CC2)nc(N2CCN(C(=O)[C@H](CCCCN)n3cc([C@@H](N)CO)nn3)CC2)n1 (stereo partly specified)	-2	-2	x	-4
Cn1c(=O)c2cc(S(=O)(=O)NC(Cc3ccccc3)C(=O)NCc3ccco3)ccc2n(C)c1=O (stereo unspecified)	31*	4	-11	-3
COc1ccc(C2CC(c3cccs3)=NN2c2nc(-c3ccccc3)cs2)cc1OC (stereo unspecified)	34*	-16	-1	-1
C[n+]1cccc2ccc3c(c21)OC(N)=C(C#N)C3c1ccccc1 (stereo unspecified)	4	9	16	-7
CC(C)(C)c1ccc(NS(=O)(=O)c2ccc(N)cc2)cc1	-4	36*	7	-3
Cn1c(SCC(=O)c2cc(Cl)c(Cl)s2)nnc1-c1ccco1	-6	44*	5	-4
O=C(COC(=O)c1ccccn1)Nc1ncc(C(F)(F)F)cc1Cl	-5	4	0	-4
COCCCNC(=O)C[C@H]1C[C@@]2(C(=O)OC)C(=C[C@H](COCc3ccccc3)O[C@@H]2C)N(Cc2ccc(Cl)cc2Cl)C1=O	x	x	8	x
CCOC(=O)[C@]12CCCC=C1N(Cc1ccc3c(c1)OCO3)C(=O)[C@H](CC(=O)NCc1cccc(C(F)(F)F)c1)C2	x	x	-5	x
C[C@@H]1CCN(C2CC2)S(=O)(=O)c2ccc(N3CCC[C@H]3CO)cc2O1	x	x	-5	x
SMILES	CTSL1 counter	GSTO1 inh	TDP2 absorb	PAD4 inh
CCN(CC)S(=O)(=O)c1ccc(N=NC2=C(O)CC(C)(C)CC2=O)cc1	2	-3	6	1
CN1CCN(CCCNC(=O)C2CCN(c3nnc(-n4cccc4)s3)CC2)CC1	-5	-8	2	0
CCCCNC(=O)C1CCCN1C(=O)Nc1cc(C)cc(C)c1 (stereo unspecified)	x	x	0	x
Cc1ccc(NC(=S)N/N=C/c2c(C)[nH]c3ccccc23)cc1	10	-22	2	2
CCCc1cc(=O)oc2cc(C)cc(OCC(=O)N3C[C@H]4C[C@@H](C3)c3cccc(=O)n3C4)c12	x	x	4	x
CC(=O)OCN(C#N)c1nc(N(C)C)nc(N(C)C)n1	-23	2	-8	2
COc1ccc(/C=N/NC(=O)c2ccc3nc[nH]c3c2)c(OC)c1	3	0	1	-1
Cc1ccc(C(=O)NNC(=S)NC(=O)c2ccco2)cc1	0	18	-13	-6
Cc1ccc(C)n1-c1ccc(C(=O)NN)s1	21*	13	9	-5
CC(=O)Nc1ccc(NC(=S)NC(=O)C2CC2)cc1	30*	-1	1	4
COc1cccc(NC(=S)NN=C2CCC(C(C)(C)C)CC2)c1 (stereo unspecified)	20*	2	2	-4
N#Cc1c(NC(=O)c2ccccc2Cl)n(Cc2ccccc2)c2nc3ccccc3nc12	2	47*	81*	-6
COc1cc(OC)cc(C(=O)N[C@H](C(=O)OCC(=O)c2ccc(F)cc2)C(C)C)c1	18*	4	-6	-3
Cc1nn(-c2ccccc2)c(N2CCCC2)c1/C=C1\N=C(c2ccc(F)cc2)OC1=O	70*	-1	13	0
N#CC1=C(N)OC2=C(C(=O)CCC2)[C@]12C(=O)N(CC(N)=O)c1ccccc12	-3	1	3	0
O=C(NNc1c2ccccc2nc2ccccc12)c1ccccc1O	2	19	6	1
COc1ccc2c(c1O)-c1ccccc1CCN(C)C2	4	-1	0	-1
O=C(CN1C(=O)c2cccc3cccc1c23)Nc1ccc(S(=O)(=O)N2CCOCC2)cc1	1	-10	5	-7
Cc1cc(Cl)c(OCCOCCN2CCC(C)CC2)c(Br)c1	4	5	7	-2
O=[N+]([O-])c1ccccc1NC(=S)N/N=C/c1ccc(O)c(O)c1	4	50*	-22	1
CCOC(=O)Cc1csc(N/N=C\c2ccc(N(C)C)cc2)n1	19*	-1	-1	-3
Nc1ccc(O)cc1	96*	98*	x	52*
CC(/C=C/C=C/c1ccccc1)=N\NC(=O)c1cccnc1	22*	8	2	-2
Cc1cccn2c(=O)c(/C=C(\C#N)C(=O)NC3CCS(=O)(=O)C3)c(N3CCC(C)CC3)nc12 (stereo unspecified)	17*	1	14	3
COc1ccc(CNC(=O)Oc2ccccc2)cc1Cl	19*	4	13	-4
SMILES	CTSL1 counter	GSTO1 inh	TDP2 absorb	PAD4 inh
CCCCCOC(=O)C1C2C=CC3(CN(c4ccccc4C)C(=O)C13)O2 (stereo unspecified)	19*	5	-9	3
CCCCc1c(-c2ccccc2OC)ncn1Cc1ccc(Cl)cc1Cl	x	x	-13	x
Cc1ccc(Nc2nc(N)nc(CN3CCC(C)CC3)n2)c(C)c1	-1	-6	-4	-3
Cc1ccc(C(C[N+](=O)[O-])c2c(-c3ccccc3O)[nH][nH]c2=O)cc1 (stereo unspecified)	4	35*	-3	-6
NC(=S)N/N=C\c1c2ccccc2cc2ccccc12	84*	0	1	3
CC(C)OC(=O)CSc1nnc(-c2ccc(Cl)cc2Cl)o1	21*	14	1	5
Cc1cc(/C=N/NC(N)=S)c(C)n1-c1ccc(Cl)cc1	17*	-32	7	-1
N#Cc1c(N)nc2c3c(sc(=N)c2c1N)NC(=O)CC3c1ccccc1 (stereo unspecified)	11	-12	1	-2
COc1ccc(CC(N)c2csc(NC(=O)c3cc(C(C)(C)C)oc3C)n2)cc1 (stereo unspecified)	x	x	-3	x
